The values that follow come from ChEMBL document CHEMBL3525968, “Use of transporter knockdown Caco-2 cells to investigate the in vitro efflux of statin drugs” (Drug Metab Dispos, 2011).

Data set [1] relates to P-gp. Description: Apparent permeability from basolateral to apical side of P-gp knockdown human Caco2 cells at 10 uM up to 120 mins by reverse-phase liquid chromatography with triple-quadrupole tandem mass spectrometry analysis. The format is ADME, cell-based, Caco-2. In outline: (§1)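 Knockdown verified by real-time PCR. Cells grown 3 weeks on collagen-coated polycarbonate Transwells. Bidirectional transport of 10 µM compound in HBSSg pH 7.4, with atenolol and propranolol co-dosed. Receiver sampled at 30–120 min, analysed by LC-MS/MS. Mean ± S.D., n = 3.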
(In general: Caco-2 cells form a polarised layer with tight junctions and transporters.)

Data set [2] can be described thus: Apparent permeability from basolateral to apical side of vector transfected human Caco2 cells at 10 uM up to 120 mins by reverse-phase liquid chromatography with triple-quadrupole tandem mass spectrometry analysis. Type of data set: ADME, cell-based. To be noted: Caco-2. In outline:
as §1

The nature of data set [3]: Efflux ratio of permeability from […] side in P-gp knockdown human Caco2 cells at 10 uM up to 120 mins by reverse-phase liquid chromatography with triple-quadrupole tandem mass spectrometry analysis. The format is ADME, cell-based. Particulars: caco-2, 2 h. In outline: (§2)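 Caco-2 (CRL-2102) stably transduced with lentiviral shRNA against P-gp, BCRP or MRP2, or non-targeting shRNA vector control, kept under 10 µg/mL puromycin. Knockdown verified by real-time PCR. Cells grown 3 weeks on collagen-coated polycarbonate Transwells. Bidirectional transport of 10 µM compound in HBSSg pH 7.4, with atenolol and propranolol co-dosed. Receiver sampled at 30–120 min, analysed by LC-MS/MS. Mean ± S.D., n = 3.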

Data set [4] is described as follows: Apparent permeability from apical to basolateral side of vector transfected human Caco2 cells at 10 uM up to 120 mins by reverse-phase liquid chromatography with triple-quadrupole tandem mass spectrometry analysis. The format is ADME, cell-based. To be noted: Caco-2. The essentials: (§3)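 Caco-2 cells stably carrying lentiviral shRNA against MRP2 or non-targeting shRNA (vector control), kept under 10 µg/mL puromycin, knockdown confirmed by real-time PCR. Cells seeded at 60,000 cells/cm2 on collagen-coated polycarbonate Transwell membranes and grown 3 weeks. HBSS with 10 mM HEPES, 15 mM glucose, pH 7.4. Substrate at 10 µM, dosed apical or basolateral. Receiver sampled at 30, 60, 90, 120 min. Quantified by LC-MS/MS. Papp = VR/(A×C0)×dC/dt.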

Data set [5] deals with MRP2. Description: Efflux ratio of permeability from […] side in MRP2 knockdown human Caco2 cells at 10 uM up to 120 mins by reverse-phase liquid chromatography with triple-quadrupole tandem mass spectrometry analysis. The format is ADME, cell-based, Caco-2. In outline: as §3
Data set [6] deals with MRP2. Description: Apparent permeability from apical to basolateral side of MRP2 knockdown human Caco2 cells at 10 uM up to 120 mins by reverse-phase liquid chromatography with triple-quadrupole tandem mass spectrometry analysis. The format is ADME, cell-based, Caco-2. In outline: as §3
A short description of data set [7]: Efflux ratio of permeability from […] side in MRP2 knockdown human Caco2 cells at 10 uM up to 120 mins by reverse-phase liquid chromatography with triple-quadrupole tandem mass spectrometry analysis relative to vector transfected cells. The format is ADME, cell-based. To be noted: caco-2, 2 h. In outline: as §3
Data set [8] relates to BCRP. Description: Apparent permeability from basolateral to apical side of BCRP knockdown human Caco2 cells at 10 uM up to 120 mins by reverse-phase liquid chromatography with triple-quadrupole tandem mass spectrometry analysis. The format is ADME, cell-based, Caco-2. In outline:
as §1

Data set [9] concerns P-gp. Description: Apparent permeability from apical to basolateral side of P-gp knockdown human Caco2 cells at 10 uM up to 120 mins by reverse-phase liquid chromatography with triple-quadrupole tandem mass spectrometry analysis. Type of data set: ADME, cell-based, Caco-2. In outline:
as §2

Data set [10] relates to BCRP. Description: Apparent permeability from apical to basolateral side of BCRP knockdown human Caco2 cells at 10 uM up to 120 mins by reverse-phase liquid chromatography with triple-quadrupole tandem mass spectrometry analysis. Type of data set: ADME, cell-based, Caco-2. The essentials: as §2
In data set [11] the test system is MRP2. Description: Apparent permeability from basolateral to apical side of MRP2 knockdown human Caco2 cells at 10 uM up to 120 mins by reverse-phase liquid chromatography with triple-quadrupole tandem mass spectrometry analysis. Type of data set: ADME, cell-based, Caco-2. The essentials: as §1
Data set [12] is described as follows: Efflux ratio of permeability from […] side in BCRP knockdown human Caco2 cells at 10 uM up to 120 mins by reverse-phase liquid chromatography with triple-quadrupole tandem mass spectrometry analysis. To be noted: caco-2, 2 h. The format is ADME, cell-based. In outline:
as §2

Data set [13] can be described thus: Efflux ratio of permeability from […] side in BCRP knockdown human Caco2 cells at 10 uM up to 120 mins by reverse-phase liquid chromatography with triple-quadrupole tandem mass spectrometry analysis relative to vector transfected cells. The format is ADME, cell-based. To be noted: caco-2, 2 h. The essentials: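 Efflux ratio (B-A over A-B Papp) measured in shRNA knockdown Caco-2 monolayers and in non-targeting vector-control monolayers, both under puromycin selection. 10 µM compound in HBSSg pH 7.4. Receiver sampled 30–120 min, LC-MS/MS. Each knockdown ratio is expressed as a percentage of the vector-control ratio.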

Data set [14] is described as follows: Apparent permeability of the compound in MRP2 knockdown human Caco2 cells at 10 uM up to 120 mins by reverse-phase liquid chromatography with triple-quadrupole tandem mass spectrometry analysis. The format is ADME, cell-based. Particulars: caco-2, 2 h.
The nature of data set [15]: Apparent permeability of the compound in vector transfected human Caco2 cells at 10 uM up to 120 mins by reverse-phase liquid chromatography with triple-quadrupole tandem mass spectrometry analysis. The format is ADME, cell-based. To be noted: caco-2, 2 h.
Data set [16] can be described thus: Apparent permeability of the compound in P-gp knockdown human Caco2 cells at 10 uM up to 120 mins by reverse-phase liquid chromatography with triple-quadrupole tandem mass spectrometry analysis. Type of data set: ADME, cell-based. Particulars: caco-2, 2 h.
Data set [17] is described as follows: Apparent permeability of the compound in BCRP knockdown human Caco2 cells at 10 uM up to 120 mins by reverse-phase liquid chromatography with triple-quadrupole tandem mass spectrometry analysis. Particulars: caco-2, 2 h. The format is ADME, cell-based.
A short description of data set [18]: Apparent permeability from basolateral to apical side of human Caco2 cells up to 120 mins by Michaelis-Menten equation analysis. The format is ADME, cell-based, Caco-2.

For the compound `C[C@]12CC[C@@H]3c4ccc(OS(=O)(=O)O)cc4CC[C@H]3[C@@H]1CCC2=O` [ESTRONE SULFURIC ACID], the apparent permeability from basolateral to apical (Papp B→A) at 2 h, 10 µM in the data set with P-gp [1] was determined as 22.9 ×10⁻⁶ cm/s; in data set [2], 27.2 ×10⁻⁶ cm/s; in the data set on BCRP [8], 10.5 ×10⁻⁶ cm/s; with MRP2 [11] it was 33.5 ×10⁻⁶ cm/s. The Ratio came out at 43.6 in data set [3], 128% in data set [7], 10.2 in data set [12] and 21% in [13]. For the same compound, the Papp A→B at 2 h, 10 µM in data set [4] is 0.57 ×10⁻⁶ cm/s; in the data set on MRP2 [6], 0.54 ×10⁻⁶ cm/s; in the data set on P-gp [9], 0.52 ×10⁻⁶ cm/s; with BCRP [10], 1.03 ×10⁻⁶ cm/s. Moreover, in the data set with MRP2 [5], the efflux ratio at 2 h, 10 µM came to 62.2.
Take `CC(C)n1c(/C=C/C(O)CC(O)CC(=O)[O-])c(-c2ccc(F)cc2)c2ccccc21.[Na+]` (racemic) [FLUVASTATIN SODIUM]: the Papp B→A at 2 h, 10 µM stood at 25.3 ×10⁻⁶ cm/s in the data set with P-gp [1], 96.1 ×10⁻⁶ cm/s in [2], 57.3 ×10⁻⁶ cm/s in the data set with BCRP [8] and 48.2 ×10⁻⁶ cm/s in the data set on MRP2 [11]. The Papp entry is recorded as “impermeable” in data set [14], “permeable” in data set [15], “impermeable” in data set [16] and “impermeable” in data set [17].
For `C[C@H]1O[C@@H](O[C@H]2[C@@H](O)C[C@H](O[C@H]3[C@@H](O)C[C@H](O[C@H]4CC[C@@]5(C)[C@H](CC[C@@H]6[C@@H]5C[C@@H](O)[C@]5(C)[C@@H](C7=CC(=O)OC7)CC[C@]65O)C4)O[C@@H]3C)O[C@@H]2C)C[C@H](O)[C@@H]1O` [DIGOXIN], the Papp B→A at 2 h, 10 µM in the data set with P-gp [1] was 11.8 ×10⁻⁶ cm/s; in [2] it was 20.1 ×10⁻⁶ cm/s; in the data set on BCRP [8] it was 9.46 ×10⁻⁶ cm/s; in the data set on MRP2 [11], 19 ×10⁻⁶ cm/s. For the same compound, the Ratio in [3] turned out to be 7.4; in data set [7], 121%; in data set [12], 17.7; in [13], 100%. Also, the apparent permeability from apical to basolateral (Papp A→B) at 2 h, 10 µM came out at 1.14 ×10⁻⁶ cm/s in data set [4], 1.59 ×10⁻⁶ cm/s with P-gp [9] and 0.54 ×10⁻⁶ cm/s in the data set with BCRP [10]. In addition, the efflux ratio at 2 h, 10 µM with MRP2 [5] is 21.4.
With `CC[C@H](C)C(=O)O[C@H]1C[C@@H](C)C=C2C=C[C@H](C)[C@H](CC[C@@H]3C[C@@H](O)CC(=O)O3)[C@H]21` [LOVASTATIN], the Papp result in data set [14], in data set [15], in [16] and in [17] was “impermeable” in each case.
Consider `O=C1OC(c2ccc(O)c(S(=O)(=O)[O-])c2)(c2ccc(O)c(S(=O)(=O)[O-])c2)c2c(Br)c(Br)c(Br)c(Br)c21.[Na+].[Na+]` [SULFOBROMOPHTHALEIN SODIUM], for which the Papp B→A at 2 h, 10 µM stood at 1.45 ×10⁻⁶ cm/s in data set [2] and 0.9 ×10⁻⁶ cm/s in the data set with MRP2 [11]. Also, the apparent permeability from apical to basolateral (Papp A→B) at 2 h, 10 µM worked out at 0.03 ×10⁻⁶ cm/s in data set [4] and 0.34 ×10⁻⁶ cm/s in the data set on MRP2 [6]. Further, in the data set on MRP2 [5], the efflux ratio at 2 h, 10 µM is 2.6. Moreover, the Ratio in data set [7] came to 5%.
Regarding `CC(C)c1nc(N(C)S(C)(=O)=O)nc(-c2ccc(F)cc2)c1/C=C/[C@@H](O)C[C@@H](O)CC(=O)[O-].CC(C)c1nc(N(C)S(C)(=O)=O)nc(-c2ccc(F)cc2)c1/C=C/[C@@H](O)C[C@@H](O)CC(=O)[O-].[Ca+2]` [ROSUVASTATIN CALCIUM], the Papp B→A at 2 h, 10 µM worked out at 4.6 ×10⁻⁶ cm/s in the data set on P-gp [1], 14.1 ×10⁻⁶ cm/s in data set [2], 5.8 ×10⁻⁶ cm/s in the data set on BCRP [8] and 6.6 ×10⁻⁶ cm/s in the data set with MRP2 [11]. Further, the Papp entry is “impermeable” in [14], “permeable” in data set [15], “impermeable” in [16] and “impermeable” in [17]. Also, the Km at 2 h in data set [18] (Caco-2) was 98 µM. For the same compound, the Vmax in data set [18] (caco-2, 2 h) amounted to 137 pmol/min/cm2.

Usually Papp B→A stands for the apparent permeability from the basolateral to the apical side of a cell layer. As usually defined, the Papp A→B is how fast a substance crosses the layer from the apical side. The efflux ratio is the permeability from basolateral to apical divided by that in the opposite direction, in the common usage. The term Km denotes the substrate concentration at which the rate is half of its maximum.
